Experimental data published in ChEMBL document CHEMBL1124774, “Synthesis and biological activity of some derivatives of rifamycin P” (1990).
In brackets after ≈: the same amount, converted by molar mass.

Key:
Klebsiella pneumoniae = test: In vitro antibacterial activity of compound against Klebsiella pneumoniae ISM; type: functional
[1] = test system: Mycobacterium scrofulaceum; test: In vitro activity of compound against slowly growing Mycobacterium scrofulaceum 1292; type: functional
How it was run: (§1)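 Medium was Middlebrook 7H10 agar with 2% glycerol and 10% OADC. Organisms from Loevenstein-Jensen slants were grown in 7H9 broth with 0.5% Tween and 10% OADC, adjusted to McFarland no. 1, and spotted with a multipoint inoculator. Sealed plates were incubated at 22, 30 or 37 °C for 4-20 days depending on strain.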

[2] = test system: Mycobacterium scrofulaceum; test: In vitro activity of compound against slowly growing Mycobacterium scrofulaceum 1293; type: functional; how it was run: as §1
[3] = test system: Mycobacterium scrofulaceum; test: In vitro activity of compound against slowly growing Mycobacterium scrofulaceum 1297; type: functional; how it was run: as §1
[4] = test system: Mycobacterium scrofulaceum; test: In vitro activity of compound against slowly growing Mycobacterium scrofulaceum 1301; type: functional; how it was run: as §1
Mycobacterium xenopi [5] = test: In vitro activity compound against slowly growing Mycobacterium xenopi 1446; type: functional; how it was run: as §1
Mycobacterium xenopi [6] = test: In vitro activity of compound against slowly growing Mycobacterium xenopi 554; type: functional; how it was run: as §1
Mycobacterium xenopi [7] = test: In vitro activity of compound against slowl growingy Mycobacterium xenopi 555; type: functional; how it was run: as §1
Mycolicibacterium phlei [8] = test: In vitro activity of compound against rapidly growing Mycobacterium phlei 141; type: functional; how it was run: as §1
Mycolicibacterium phlei [9] = test: In vitro activity of compound against rapidly growing Mycobacterium phlei 1283; type: functional; how it was run: as §1
Mycolicibacterium phlei [10] = test: In vitro activity of compound against rapidly growing Mycobacterium phlei 1289; type: functional; how it was run: as §1
Mycobacterium kansasii [11] = test: In vitro activity compound against slowly growing Mycobacterium kansasii 1298; type: functional; how it was run: as §1
Mycobacterium kansasii [12] = test: In vitro activity of compound against slowly growing Mycobacterium kansasii 1299; type: functional; how it was run: as §1
Mycobacterium marinum [13] = test: In vitro activity of compound against slowly growing Mycobacterium marinum 1388; type: functional; how it was run: as §1
Mycobacterium marinum [14] = test: In vitro activity of compound against slowly growing Mycobacterium marinum 1390; type: functional; how it was run: as §1
Mycobacterium marinum [15] = test: In vitro activity of compound against slowly growing Mycobacterium marinum 1391; type: functional; how it was run: as §1
[16] = test system: Mycolicibacterium fortuitum; test: In vitro activity of compound against rapidly growing Mycobacterium fortuitum 114; type: functional; how it was run: as §1
[17] = test system: Mycolicibacterium fortuitum; test: In vitro activity of compound against rapidly growing Mycobacterium fortuitum 1285; type: functional; how it was run: as §1
[18] = test system: Mycolicibacterium fortuitum; test: In vitro activity of compound against rapidly growing Mycobacterium fortuitum 1287; type: functional; how it was run: as §1
[19] = test system: Mycolicibacterium fortuitum; test: In vitro activity compound against rapidly growing Mycobacterium fortuitum 1302; type: functional; how it was run: as §1
[20] = test system: Mycolicibacterium fortuitum; test: In vitro activity of compound against rapidly growing Mycobacterium fortuitum 140; type: functional; how it was run: as §1
[21] = test system: Mycolicibacterium fortuitum; test: In vitro activity compound against rapidly growing Mycobacterium fortuitum 1440; type: functional; how it was run: as §1
[22] = test system: Mycolicibacterium fortuitum; test: In vitro activity of compound against rapidly growing Mycobacterium fortuitum 646; type: functional; how it was run: as §1
Mycobacterium gordonae [23] = test: In vitro activity of compound against slowly growing Mycobacterium gordonae 1294; type: functional; how it was run: as §1
Mycobacterium gordonae [24] = test: In vitro activity of compound against slowly growing Mycobacterium gordonae 1441; type: functional; how it was run: as §1
Mycobacterium kansasii [25] = test: In vitro activity compound against slowly growing Mycobacterium kansasii 1291; type: functional; how it was run: as §1
[26] = test system: Mycolicibacterium flavescens; test: In vitro activity of compound against rapidly growing Mycobacterium flavescens 1284; type: functional; how it was run: as §1
[27] = test system: Mycolicibacterium flavescens; test: In vitro activity of compound against rapidly growing Mycobacterium flavescens 1286; type: functional; how it was run: as §1
Mycobacterium marinum [28] = test: In vitro activity of compound against slowly growing Mycobacterium marinum 1392 h; type: functional; how it was run: as §1
Mycobacterium marinum [29] = test: In vitro activity of compound against slowly growing Mycobacterium marinum 1393; type: functional; how it was run: as §1
Mycobacterium marinum [30] = test: In vitro activity of compound against slowly growing Mycobacterium marinum 1394; type: functional; how it was run: as §1
Mycobacterium marinum [31] = test: In vitro activity of compound against slowly growing Mycobacterium marinum 1447; type: functional; how it was run: as §1
[32] = test system: Mycobacterium tuberculosis; test: In vitro antibacterial activity of compound against Mycobacterium tuberculosis H37Rv ATCC 9660; type: functional
Mycobacterium avium = test: 50% inhibition of the 20 Mycobacterium (MAC) avium complex clinical isolates; type: functional
How it was run: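 Agar-dilution MICs, 2-fold dilutions over 128-0.0001 μg/mL, on Middlebrook 7H10 agar with 2% glycerol and 10% OADC. Organisms from Loevenstein-Jensen slants were grown in 7H9 broth with 0.5% Tween and 10% OADC, adjusted to McFarland no. 1, and spotted with a multipoint inoculator. Plates were sealed and incubated at 22, 30 or 37 °C for 4-20 days depending on strain.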

Neisseria gonorrhoeae = test: In vitro antibacterial activity of compound against Neisseria gonorrhoeae ISM 68/126; type: functional
Pseudomonas aeruginosa = test: In vitro antibacterial activity of compound against Pseudomonas aeruginosa ATCC 10145; type: functional
How it was run: (§2)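 Twofold microdilution MIC in Iso-Sensitest broth over 128-0.0001 µg/mL. Inoculum was 10^4 cfu/mL, with incubation at 37 °C for 18-24 h.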

Staphylococcus aureus [33] = test: Activity in the murine model (OS route) of Staphylococcus aureus tour septicemia; type: functional
How it was run: (§3)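 Male and female CD1 mice (18-22 g) were infected ip with S. aureus Tour. The challenge was set so untreated mice died within 48 h. Groups were five mice, dosed once daily for 3 days starting immediately after infection. ED50 was calculated on day 10 from the percentage surviving at each dose.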

Staphylococcus aureus [34] = test: Activity in the murine model (subcutaneous route) of Staphylococcus aureus tour septicemia; type: functional; conditions: sc; how it was run: as §3
[35] = test system: Staphylococcus epidermidis; test: In vitro antibacterial activity of compound against Staphylococcus epidermidis ATCC 12228; type: functional; how it was run: as §2
Streptococcus pyogenes = test: In vitro antibacterial activity of compound against Streptococcus pyogenes C 203 SKF 13400; type: functional
How it was run: (§4)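 Streptococcal MICs were run by twofold microdilution in Todd-Hewitt broth over 128-0.0001 µg/mL. Inoculum was 10^4 cfu/mL, with incubation at 37 °C for 18-24 h.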

Staphylococcus aureus [36] = test: In vitro antibacterial activity of compound against Staphylococcus aureus Tour L 165; type: functional; how it was run: as §2
Streptococcus pneumoniae = test: In vitro antibacterial activity of compound against Streptococcus pneumoniae UC 41; type: functional; how it was run: as §4
Enterococcus faecalis = test: In vitro antibacterial activity of compound against Streptococcus faecalis ATCC 7080.; type: functional; how it was run: as §2
[37] = test system: Mycolicibacterium fortuitum; test: In vitro activity of compound against rapidly growing Mycobacterium fortuitum 645; type: functional; how it was run: as §1
Haemophilus influenzae = test: In vitro antibacterial activity of compound against Haemophilus influenzae ATCC 19418; type: functional
Mycobacterium xenopi [38] = test: In vitro activity of compound against slowly growing Mycobacterium xenopi 556; type: functional; how it was run: as §1
Mycobacteroides chelonae = test: In vitro activity of compound against rapidly growing Mycobacterium chelonae 1443

## COC1/C=C/OC2(C)Oc3c(C)c(O)c4c(O)c(c(C=NN5CCN(C6CCCC6)CC5)c(O)c4c3C2=O)NC(=O)/C(C)=C\C=C\C(C)C(O)C(C)C(O)C(C)C(OC(C)=O)C1C (configuration not stated)
Klebsiella pneumoniae
  MIC: 32 µg/mL (≈ 36.5 µM)
[1]
  MIC: 0.016 µg/mL (≈ 0.0182 µM)
[2]
  MIC: 0.032 µg/mL (≈ 0.0365 µM)
[3]
  MIC: 0.063 µg/mL (≈ 0.0718 µM)
[4]
  MIC: 4 µg/mL (≈ 4.56 µM)
Mycobacterium xenopi [5]
  MIC: 0.25 µg/mL (≈ 0.285 µM)
Mycobacterium xenopi [6]
  MIC: 0.25 µg/mL (≈ 0.285 µM)
Mycobacterium xenopi [7]
  MIC: 0.25 µg/mL (≈ 0.285 µM)
Mycolicibacterium phlei [8]
  MIC: 0.016 µg/mL (≈ 0.0182 µM)
Mycolicibacterium phlei [9]
  MIC: 0.063 µg/mL (≈ 0.0718 µM)
Mycolicibacterium phlei [10]
  MIC: 2 µg/mL (≈ 2.28 µM)
Mycobacterium kansasii [11]
  MIC: 0.063 µg/mL (≈ 0.0718 µM)
Mycobacterium kansasii [12]
  MIC: 2 µg/mL (≈ 2.28 µM)
Mycobacterium marinum [13]
  MIC: 0.125 µg/mL (≈ 0.143 µM)
Mycobacterium marinum [14]
  MIC: 0.5 µg/mL (≈ 0.57 µM)
Mycobacterium marinum [15]
  MIC: 0.125 µg/mL (≈ 0.143 µM)
[16]
  MIC: 32 µg/mL (≈ 36.5 µM)
[17]
  MIC: 4 µg/mL (≈ 4.56 µM)
[18]
  MIC: 1 µg/mL (≈ 1.14 µM)
[19]
  MIC: 0.5 µg/mL (≈ 0.57 µM)
[20]
  MIC: 32 µg/mL (≈ 36.5 µM)
[21]
  MIC: 32 µg/mL (≈ 36.5 µM)
[22]
  MIC: 32 µg/mL (≈ 36.5 µM)
Mycobacterium gordonae [23]
  MIC: 0.5 µg/mL (≈ 0.57 µM)
Mycobacterium gordonae [24]
  MIC: 1 µg/mL (≈ 1.14 µM)
Mycobacterium kansasii [25]
  MIC: 4 µg/mL (≈ 4.56 µM)
[26]
  MIC: 32 µg/mL (≈ 36.5 µM)
[27]
  MIC: 0.125 µg/mL (≈ 0.143 µM)
Mycobacterium marinum [28]
  MIC: 0.125 µg/mL (≈ 0.143 µM)
Mycobacterium marinum [29]
  MIC: 0.125 µg/mL (≈ 0.143 µM)
Mycobacterium marinum [30]
  MIC: 0.125 µg/mL (≈ 0.143 µM)
Mycobacterium marinum [31]
  MIC: 0.125 µg/mL (≈ 0.143 µM)
[32]
  MIC: 0.063 µg/mL (≈ 0.0718 µM)
Mycobacterium avium
  MIC50: 1 µg/mL (≈ 1.14 µM)
Neisseria gonorrhoeae
  MIC: 0.5 µg/mL (≈ 0.57 µM)
Pseudomonas aeruginosa
  MIC: 8 µg/mL (≈ 9.12 µM)
Staphylococcus aureus [33]
  ED50: 0.22 mg/kg
Staphylococcus aureus [34]
  ED50: 0.18 mg/kg
[35]
  MIC: 0.063 µg/mL (≈ 0.0718 µM)
Streptococcus pyogenes
  MIC: 0.063 µg/mL (≈ 0.0718 µM)
Staphylococcus aureus [36]
  MIC: 0.063 µg/mL (≈ 0.0718 µM)
Streptococcus pneumoniae
  MIC: 0.063 µg/mL (≈ 0.0718 µM)
Enterococcus faecalis
  MIC: 2 µg/mL (≈ 2.28 µM)
[37]
  MIC: 2 µg/mL (≈ 2.28 µM)
Haemophilus influenzae
  MIC: 0.5 µg/mL (≈ 0.57 µM)
Mycobacterium xenopi [38]
  MIC: 0.5 µg/mL (≈ 0.57 µM)
Mycobacteroides chelonae
  MIC: > 128 µg/mL
